Data from the EternaBench riboswitch data.

Test system: MS2 coat protein
Assay: apparent Kd, MS2 coat protein; higher = weaker binding; RNA-MaP array; tryptophan 2.4 mM where present
Outline: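 Two titrations, one without ligand and one with constant ligand, were run with SNAP-549-labelled MS2 coat protein from 0.7 or 1.5 nM, doubling to 3 µM. The targets were designs transcribed by stalled E. coli RNA polymerase on Illumina sequencing-chip clusters, in 100 mM Tris-HCl pH 7.5, 80 mM KCl, 4 mM MgCl2, BSA, DTT, yeast tRNA and Tween-20. The apparent Kd is the median of filtered per-cluster binding-curve fits, with green signal normalised to red-channel RNA signal and control-cluster median Fmax.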

[1] = designed as: OFF switch for tryptophan, no ligand
[2] = ligand present: tryptophan, designed as: OFF switch for tryptophan
[3] = designed as: ON switch for tryptophan, no ligand
[4] = ligand present: tryptophan, designed as: ON switch for tryptophan

Sequence | apparent Kd [1] [nM] | apparent Kd [2] [nM] | apparent Kd [3] [nM] | apparent Kd [4] [nM]
AAACAUGAGGAUCACCCAUGUAUACUUAGACGAGGACCGGUACGGCCGCCACUCGAACUUCAAGAUUUGGCGGAAAAUGUAUGUA | 11.3 | 12.9 |  | 
AAAGAUCGGAAACGAUCGGCGGCUUGGGCGCGAGGACCGGUACGGCCGCCACUCGGGAAACAUGAGGAUCACCCAUGUUGCUAGC | 13.7 | 15.2 |  | 
AAAUUAUAGGCGGCCGCCACUAGAGUUAGGCUUAUGUACUGGGUAACAUGAGGAUCACCCAUGUAUAGGACCGGGCCAUAAUAAA |  |  | 53.5 | 52.6
AACAUGAGGAUCACCCAUGUCCUCGUGUUCCGAGGACCGGUACGGCCGCCACUCGGUCCUCGCGAGGAUGGUCAAAGACUAUCCA |  |  | 97.4 | 170
AACAUGAGGAUCACCCAUGUGUCCUCGAAACGAGGACCGGUACGGCCGCCACUCGAAAGGUGUUGACGAAAAGUCAGCACCAAAA | 302 | 930 |  | 
AAUACCGGUCCUCGAAGGUGAUCCUCAUAACGAGGACCGGUACGGCCGCCACUCGAUAACAUGAGGAUCACCCAUGUAAUAAUAA | 187 | 138 |  | 
ACAUGAGGAUCACCCAUGUACAUCACCCGACGAGGACCGGUACGGCCGCCACUCGGGUAUAUAUAUACAUCGGGUGAUUUUACGU |  |  | 18.5 | 18
ACAUGAGGAUCACCCAUGUGAAGCAGGGUACGAGGACCGGUACGGCCGCCACUCGAGCAUUAUACCGAGUGAAUGGCAACGAUGU | 15.7 | 17 |  | 
ACCUCAUAGGCGGCCGCCACUGUAAUGACUACGUCAAACAUGAGGAUCACCCAUGUAGUCAAUCACAGGACCGGGUCAUGGGUAG |  |  | 39.1 | 23.9
AGAAUAUAGUCGGCCGCCACUCUUCAUACAUGAGGAUCACCCAUGUUUAAUUCUUGGAUAUUCUUGAGGACCGGGACAUAGGCAU |  |  | 18.4 | 16.8
AGACUUCGCAUAGGAAAACUAUGUGAAGUCCGAGGACCGGUACGGCCGCCACUCGUCCUCAACAUGAGGAUCACCCAUGUAAUAA | 21.5 | 27.3 |  | 
AGAUUCGACACGGCCGCCACUCGUGCCGGAUUACCGAGUGUCGAACAUGAGGAUCACCCAUGUACGAGGACCGGGUGUUGAGUCU | 37.7 | 262 |  | 
AGAUUCGACACGGCCGCCACUUGUGGUGGAUUAUCCAGUGUCGAACAUGAGGAUCACCCAUGUACAAGGACCGGGUGUUGAGUCU | 90.4 | 282 |  | 
AGCACUGUGACGGCCGCCACUACAUAUAGGGUGGUCAGGUUCAUAAUACAUGAGGAUCACCCAUGUAGGACCGGGUCUCAGUGCA | 12.5 | 14.4 |  | 
AGCCGCGUUCUUUCUUUCUUUCUAGCGGCACGAGGACCGGUACGGCCGCCACUCGCCCACAUGAGGAUCACCCAUGUAGUGGGUG | 18.8 | 80.6 |  | 
AGUUUAGACACGGCCGCCACUCGUGACAGAUUUAGCAGUGGUCAACAUGAGGAUCACCCAUGUCUGAGGACCGGGUGUUGAGUUU | 177 | 631 |  | 
AUAAAAGGGUUAUAUAGAUUUAGGUCCAGUCGAGGACCGGUACGGCCGCCACUCGUACUGAAAUACAUGAGGAUCACCCAUGUUA |  |  | 21.8 | 22.7
AUAAUAAUACAUGAGGAUCACCCAUGUAUGCGAGGACCGGUACGGCCGCCACUCGACCUCAUGCAUACAUGAGGAUCACCCAUGU |  |  | 32.5 | 62
AUAAUGAGUGGUGGAUAGGUGAUCCUCUUACGAGGACCGGUACGGCCGCCACUCGAUAACAUGAGGAUCACCCAUGUAAUAAUAA | 15.7 | 49.9 |  | 
AUAUAUACAUGAGGAUCACCCAUGUUAUUUCGAGGACCGGUACGGCCGCCACUCGAUAGAGUAGAAGUAACAUGUGUUAGUUGAU |  |  | 22.3 | 47
AUGGUCGACGAUCUGCGAAAAGCAGAUCGACGAGGACCGGUACGGCCGCCACUCGUGUUCAUUAAACAUGAGGAUCACCCAUGUA |  |  | 48.8 | 21.1
CCAUAAGUACCGGUCCUCAGAUCCUCAUGACGAGGACCGGUACGGCCGCCACUCGAAACAUGAGGAUCACCCAUGUAAUAAUAUC | 30.6 | 24.6 |  | 
CCGCACAUGAGGAUCACCCAUGUCCGGGUUCGAGGACCGGUACGGCCGCCACUCGGACAUGUGCGCCCUUCAUGCACUGUAUAAA |  |  | 129 | 60.9
CCUCAAUAGACGGCCGCCACUGAAACAUGCGGAUACAUGAGGAUCACCCAUGUGGGUGUGUUACGCAGGACCGGGUCAAGACCCG |  |  | 345 | 480
CCUCAAUCGUCGGCCGCCACUGGAUCAUGCGGAUACAUGAGGAUCACCCAUGUGGGUGUGGUACGCAGGACCGGGACAAGACCCG |  |  | 340 | 244
CGACACAUGAGGAUCACCCAUGUAAUGACGCGAGGACCGGUACGGCCGCCACUCGCAUGCCAAUGAGCGCAUGCGGCCUGGGUAU | 18.1 | 14.5 |  | 
